Holding throughout (details): in vivo
In one data set the test system is Lung. The data set can be described thus: Biodistribution in male Sprague-Dawley rat lung at 5 mg/kg, po administered as single dose measured after 0.5 hrs. In kind it is ADME, organism-based. More on the design: dose 5 mg/kg, dosed compound name [14C]-apixaban, route oral. In short, it runs like this: (§1)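 [14C]apixaban (1.0 mg/mL, 20 μCi/mL) in 0.5% Tween 80 in Labrafil, given by oral gavage at 100 μCi/kg to male rats (225-252 g) fasted overnight through 4 h post-dose. One rat per time point. Carcasses frozen in hexane/dry ice and cut into 40 µm sagittal sections. QWBA read on phosphor plates against [14C]glucose standards, reported as µg eq/g. LLOQ 0.037 µg eq/g.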

Data set [1] deals with Spleen. Briefly: Biodistribution in male Sprague-Dawley rat spleen at 5 mg/kg, po administered as single dose measured after 8 hrs. In kind it is ADME, organism-based. More on the design: dose 5 mg/kg, dosed compound name [14C]-apixaban, route oral. In short, it runs like this: (§2)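 Fasted male SD rats (225-252 g) each received one oral gavage dose of [14C]apixaban, 5 mg/kg (100 μCi/kg), in 0.5% Tween 80/Labrafil vehicle. One rat was killed per time point, from 0.5 to 168 h. Frozen carcasses were cut into 40 µm sagittal whole-body sections and read by QWBA phosphor imaging against [14C]glucose calibrants. Results are in µg apixaban eq/g; BLQ <0.037 µg eq/g.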

Another data set relates to Muscle tissue. Briefly: Biodistribution in male Sprague-Dawley rat muscle at 5 mg/kg, po administered as single dose measured after 72 hrs. In kind it is ADME, organism-based. More on the design: dose 5 mg/kg, dosed compound name [14C]-apixaban, route oral. In short, it runs like this:
as §2

The test system of another data set is Pancreas. Briefly: Biodistribution in male Sprague-Dawley rat pancreas at 5 mg/kg, po administered as single dose measured after 1 hr. In kind it is ADME, organism-based. Set-up: dose 5 mg/kg, dosed compound name [14C]-apixaban, route oral. In short, it runs like this:
as §1

Data set [2] relates to Rattus norvegicus. Briefly: Biodistribution in female Sprague-Dawley rat pituitary gland at 5 mg/kg, po administered as single dose measured after 1 hr. In kind it is ADME, organism-based. Set-up: dose 5 mg/kg, dosed compound name [14C]-apixaban, route oral. In short, it runs like this: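 [14C]apixaban (20 μCi/mL in dosing solution) in 0.5% Tween 80 in Labrafil given by oral gavage to fasted female rats, 206-213 g, at 100 μCi/kg. One rat per time point was euthanized and snap-frozen. Sagittal 40 µm whole-body sections were read by QWBA phosphor imaging against [14C]glucose standards. Results are in µg eq apixaban/g, with LLOQ 0.037 μg eq/g.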

The subject of data set [3] is Blood. The data set can be described thus: AUC (0 to infinity) in pregnant Sprague-Dawley rat blood at 5 mg/kg, po administered as single dose. Set-up: time infinity, dose 5 mg/kg, dosed compound name [14C]-apixaban, route oral. In kind it is ADME, organism-based.
Data set [4] concerns Blood. The data set can be described thus: AUC (0 to t) in female Sprague-Dawley rat blood at 5 mg/kg, po administered as single dose. In kind it is ADME, organism-based. Set-up: dose 5 mg/kg, dosed compound name [14C]-apixaban, route oral.
Data set [5] concerns Rattus norvegicus. The data set can be described thus: Biodistribution in pregnant Sprague-Dawley rat bone marrow at 5 mg/kg, po administered as single dose measured after 1 hr. In kind it is ADME, organism-based. Set-up: dose 5 mg/kg, dosed compound name [14C]-apixaban, route oral.
In data set [6] the test system is Rattus norvegicus. Briefly: Biodistribution in pregnant Sprague-Dawley rat brown fat at 5 mg/kg, po administered as single dose measured after 4 hrs. In kind it is ADME, organism-based, Brown adipose tissue. More on the design: dose 5 mg/kg, dosed compound name [14C]-apixaban, route oral.
Data set [7] relates to Thymus. Briefly: Biodistribution in pregnant Sprague-Dawley rat thymus at 5 mg/kg, po administered as single dose measured after 24 hrs. More on the design: dose 5 mg/kg, dosed compound name [14C]-apixaban, route oral. In kind it is ADME, organism-based. In short, it runs like this: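 Pregnant SD rats (270-319 g) were fasted overnight and given one oral gavage of 5 mg/kg (100 μCi/kg) in 0.5% Tween 80 in Labrafil. One rat was euthanized per time point (0.5, 1, 4, 8, 24, 48 h) and the carcass frozen. 40 µm sagittal sections were phosphor-imaged against [14C]glucose standards and results reported as µg eq/g; LLOQ 0.037 µg eq/g.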

The subject of another data set is Brain. The data set can be described thus: Biodistribution in female Sprague-Dawley rat brain at 5 mg/kg, po administered as single dose measured after 8 hrs. In kind it is ADME, organism-based. Set-up: dose 5 mg/kg, dosed compound name [14C]-apixaban, route oral. Put shortly: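 [14C]Apixaban (1.0 mg/mL, 20 μCi/mL in 0.5% Tween 80 in Labrafil) given as a single oral gavage of 5 mg/kg (100 μCi/kg) to fasted female SD rats, one rat per time point. Carcasses were frozen in hexane/dry ice and cut into 40 µm sagittal sections for QWBA against [14C]glucose standards. Brain radioactivity is reported as µg eq/g, with LLOQ 0.037 µg eq/g.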

Data set [8] relates to Thymus. Briefly: Biodistribution in female Sprague-Dawley rat thymus at 5 mg/kg, po administered as single dose measured after 72 hrs. More on the design: dose 5 mg/kg, dosed compound name [14C]-apixaban, route oral. In kind it is ADME, organism-based. Put shortly: (§3)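 Quantitative whole-body autoradiography was run after a single 5 mg/kg (100 μCi/kg) oral gavage to fasted female or pregnant SD rats, one rat per time point. Carcasses were frozen in hexane/dry ice, and 40 µm sagittal sections were dried at −20°C for at least 48 h. Sections were exposed to a phosphor plate alongside [14C]glucose standards (0.001–6.5 µCi/g). Results are µg eq/g, with LLOQ 0.037 µg eq/g.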

The next data set relates to Harderian gland. Briefly: Biodistribution in male Sprague-Dawley rat harderian gland at 5 mg/kg, po administered as single dose measured after 72 hrs. Set-up: dose 5 mg/kg, dosed compound name [14C]-apixaban, route oral. In kind it is ADME, organism-based. Put shortly:
as §2

Data set [9] has as its system Adrenal gland. The data set can be described thus: Biodistribution in female Sprague-Dawley rat adrenal gland at 5 mg/kg, po administered as single dose measured after 8 hrs. In kind it is ADME, organism-based. Set-up: dose 5 mg/kg, dosed compound name [14C]-apixaban, route oral. In short, it runs like this:
(§4)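 [¹⁴C]Apixaban given by oral gavage at 5 mg/kg (100 μCi/kg) in 0.5% Tween 80 in Labrafil (1.0 mg/mL dosing solution) to rats fasted overnight through 4 h post-dose. One rat per time point; carcass frozen in hexane/dry ice. Quantitative whole-body autoradiography used 40 µm sagittal sections and a phosphor imaging plate calibrated with [¹⁴C]glucose standards (0.001–6.5 μCi/g). Read-out in µg eq apixaban/g; LLOQ 0.037 μg eq/g.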

In the next data set the test system is Liver. The data set can be described thus: Biodistribution in female Sprague-Dawley rat liver at 5 mg/kg, po administered as single dose measured after 8 hrs. More on the design: dose 5 mg/kg, dosed compound name [14C]-apixaban, route oral. In kind it is ADME, organism-based. In short, it runs like this:
as §4

Data set [10] concerns Rattus norvegicus. Briefly: Biodistribution in female Sprague-Dawley rat brown fat at 5 mg/kg, po administered as single dose measured after 24 hrs. In kind it is ADME, organism-based, Brown adipose tissue. Set-up: dose 5 mg/kg, dosed compound name [14C]-apixaban, route oral. In short, it runs like this:
as §3

Data set [11] deals with Spleen. Briefly: Biodistribution in pregnant Sprague-Dawley rat spleen at 5 mg/kg, po administered as single dose measured after 1 hr. In kind it is ADME, organism-based. More on the design: dose 5 mg/kg, dosed compound name [14C]-apixaban, route oral.
Data set [12] in a line: AUC (0 to t) in lactating Sprague-Dawley rat milk at 5 mg/kg, po administered as single dose. In kind it is ADME, organism-based. Set-up: dose 5 mg/kg, dosed compound name [14C]-apixaban, route oral. In short, it runs like this:
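Fasted lactating SD rats received 5 mg/kg [14C]apixaban orally (formulation 5.0 mg/mL, 20 μCi/mL). Oxytocin was injected subcutaneously 15 min before collection, and 1 mL milk was taken under anesthesia by milking machine. Sampling was predose and at 0.5–24 h, 3 rats per time point. Plasma was obtained at 1300g for 10 min. Duplicate 50–100 µL aliquots were counted by LSC for 10 min. AUC was calculated in WinNonlin.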

The test system of data set [13] is Rattus norvegicus. Briefly: Biodistribution in female Sprague-Dawley rat pituitary gland at 5 mg/kg, po administered as single dose measured after 24 hrs. In kind it is ADME, organism-based. More on the design: dose 5 mg/kg, dosed compound name [14C]-apixaban, route oral. In short, it runs like this:
as §3

For data set [14], the system named is Rattus norvegicus. The data set can be described thus: Biodistribution in male Sprague-Dawley rat salivary gland at 5 mg/kg, po administered as single dose measured after 1 hr. In kind it is ADME, organism-based. Set-up: dose 5 mg/kg, dosed compound name [14C]-apixaban, route oral.
Another data set deals with Heart. The data set can be described thus: Biodistribution in male Sprague-Dawley rat heart at 5 mg/kg, po administered as single dose measured after 0.5 hrs. More on the design: dose 5 mg/kg, dosed compound name [14C]-apixaban, route oral. In kind it is ADME, organism-based. In short, it runs like this:
as §4

Data set [15] deals with Spleen. Briefly: Biodistribution in male Sprague-Dawley rat spleen at 5 mg/kg, po administered as single dose measured after 72 hrs. Set-up: dose 5 mg/kg, dosed compound name [14C]-apixaban, route oral. In kind it is ADME, organism-based. Put shortly: as §2
Data set [16] deals with Adrenal gland. The data set can be described thus: Biodistribution in pregnant Sprague-Dawley rat adrenal gland at 5 mg/kg, po administered as single dose measured after 4 hrs. In kind it is ADME, organism-based. Set-up: dose 5 mg/kg, dosed compound name [14C]-apixaban, route oral. Put shortly:
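Fasted pregnant SD rats (n=6, 270-319 g) each received one oral gavage dose of [14C]apixaban, 5 mg/kg (100 μCi/kg), in 0.5% Tween 80/Labrafil. One rat was killed at each of 0.5, 1, 4, 8, 24 and 48 h. Carcasses were frozen in hexane/dry ice, cut into 40 µm sagittal sections, exposed to phosphor plates and quantified against [14C]glucose standards as µg eq/g. LLOQ was 0.037 µg eq/g.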

For `COc1ccc(-n2nc(C(N)=O)c3c2C(=O)N(c2ccc(N4CCCC[14C]4=O)cc2)CC3)cc1`, the Radiolabel recovery in the data set with Lung is recorded as 0.57 ugequiv/g; in the data set with Spleen [1], 0.09 ugequiv/g; with Muscle tissue, “Not detected assumed BLQ”; with Pancreas, 0.62 ugequiv/g; in the data set with Rattus norvegicus [2], 0.42 ugequiv/g; in the data set on Rattus norvegicus [5] it was 0.33 ugequiv/g. The Radiolabel recovery is given as 0.87 ugequiv/g in the data set with Rattus norvegicus [6]; “Not detected assumed BLQ” in the data set on Thymus [7]; under 0.037 ugequiv/g with Brain; “Not detected assumed BLQ” in the data set on Thymus [8]; “Not detected assumed BLQ” in the data set on Harderian gland; 0.3 ugequiv/g in the data set with Adrenal gland [9]. Also, the Radiolabel recovery in the data set on Liver is recorded as 1.12 ugequiv/g; in the data set on Rattus norvegicus [10], “Not detected assumed BLQ”; in the data set on Spleen [11] it was 0.51 ugequiv/g; with Rattus norvegicus [13], “Not detected assumed BLQ”; in the data set on Rattus norvegicus [14], 0.72 ugequiv/g; with Heart it was 0.33 ugequiv/g. Moreover, the Radiolabel recovery result is “Not detected assumed BLQ” in the data set on Spleen [15] and 2.3 ugequiv/g with Adrenal gland [16]. This molecule returned an AUC in the data set on Blood [3] of 7200 ngequiv.hr/g. The AUCt with Blood [4] was 3110 ngequiv.hr/g; in [12], 103000 ngequiv.hr/g.

Values taken from ChEMBL document CHEMBL3525963, “Tissue distribution and elimination of [14C]apixaban in rats” (Drug Metab Dispos, 2011).
